pIC50: −log10 of the molar value.
Key:
[1] = tested on: Plasmodium falciparum; assay: Antimalarial activity against chloroquine-resistant Plasmodium falciparum W2 after 72 hrs by MSF assay; assay type: functional, organism-based; settings: W2, 72 h
[2] = tested on: Plasmodium falciparum; assay: Antimalarial activity against multi drug resistant Plasmodium falciparum TM91C235 after 72 hrs by MSF assay; assay type: functional, organism-based; settings: TM91C235, 72 h
[3] = tested on: Plasmodium falciparum; assay: Antimalarial activity against chloroquine-sensitive Plasmodium falciparum D6 after 72 hrs by MSF assay; assay type: functional, organism-based; settings: D6, 72 h
[4] = tested on: Plasmodium falciparum; assay: Antimalarial activity against multidrug-resistant Plasmodium falciparum TM90C2A after 72 hrs by MSF assay; assay type: functional, organism-based
Procedure, shortened: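 P. falciparum cultures at late-ring or early-trophozoite stage, 0.3% starting parasitemia and 2% hematocrit, were grown in plates predosed with quadruplicate 12-point two-fold dilutions in DMSO (final […]). Incubation was 72 h at 37 °C in 5% CO2/5% O2/90% N2. Lysis buffer with SYBR Green I (final 10x) was added, then 24 h dark at room temperature and fluorescence read. IC50/IC90 came from sigmoidal variable-slope nonlinear regression.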

[5] = molecular target: Botulinum neurotoxin type A (Clostridium botulinum) (UniProt P0DPI0); assay: Inhibition of Clostridium botulinum recombinant BoNT/A light chain at […] by reverse-phase HPLC analysis
Procedure, shortened: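 Recombinant BoNT/A light chain was tested with a synthetic SNAP-25 187–203 peptide substrate (N-acetylated, C-aminated). The mix held 40 mM HEPES-0.05% Tween pH 7.3, 0.5 mg/ml BSA, 1 mM DTT, excess zinc and 20 µM inhibitor, at 37 °C, quenched with TFA. Cleaved and uncleaved peptide were separated by reverse-phase HPLC, and peak areas gave reaction rates and % inhibition.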

[6] = tested on: Liver; assay: (§1) Half life in mouse liver microsomes at 10 uM by LC-MS/MS analysis; assay type: ADME, Microsome; settings: microsomes, 10 µM
[7] = tested on: HepG2; assay: Cytotoxicity against human HepG2 cells after 48 hrs by MTT assay; assay type: cell-based; settings: HepG2, 48 h
[8] = Selectivity index, ratio of IC50 for human HepG2 cells to IC50 for Plasmodium falciparum W2; assay type: toxicity, cell-based; settings: read-out: Ratio IC50
[9] = Selectivity index, ratio of IC50 for human HepG2 cells to IC50 for Plasmodium falciparum TM91C235; assay type: toxicity, cell-based; settings: read-out: Ratio IC50
[10] = tested on: Liver microsomes; assay: (§2) Half life in human liver microsomes at 10 uM by LC-MS/MS analysis; assay type: ADME, Microsome; settings: microsomes, 10 µM
[11] = Selectivity index, ratio of IC50 for human HepG2 cells to IC50 for Plasmodium falciparum D2; assay type: toxicity, cell-based; settings: read-out: Ratio IC50
[12] = as §1; assay type: ADME, Microsome; settings: liver microsomes
[13] = tested on: Plasmodium falciparum; assay: Antimalarial activity against multidrug-resistant Plasmodium falciparum TM90C2B after 72 hrs by MSF assay; assay type: functional, organism-based
[14] = as §2; assay type: ADME, Microsome; settings: liver microsomes
[15] = tested on: Plasmodium falciparum; assay: Ratio of mefloquine IC50 to compound IC50 against Plasmodium falciparum TM91C235; assay type: functional

Sequence of Botulinum neurotoxin type A (Clostridium botulinum) (P0DPI0 2-448 limits assumed): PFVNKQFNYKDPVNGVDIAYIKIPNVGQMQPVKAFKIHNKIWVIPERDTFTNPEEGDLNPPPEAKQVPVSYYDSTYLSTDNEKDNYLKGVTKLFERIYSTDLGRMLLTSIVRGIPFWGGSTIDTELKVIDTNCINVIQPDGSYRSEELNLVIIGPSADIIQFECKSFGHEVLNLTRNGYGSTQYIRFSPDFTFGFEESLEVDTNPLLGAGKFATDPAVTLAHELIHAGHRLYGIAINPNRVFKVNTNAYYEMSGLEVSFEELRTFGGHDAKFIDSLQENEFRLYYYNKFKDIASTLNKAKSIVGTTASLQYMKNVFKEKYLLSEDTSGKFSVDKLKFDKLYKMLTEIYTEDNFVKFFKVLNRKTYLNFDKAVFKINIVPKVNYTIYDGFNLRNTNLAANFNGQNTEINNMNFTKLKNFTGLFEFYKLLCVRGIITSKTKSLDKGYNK

| Compound | pIC50 [1] | pIC50 [2] | pIC50 [3] | pIC50 [4] | IC90 [3] [µM] | inhibition [5] [%] | t1/2 [6] [h] | pIC50 [7] | selectivity ratio [8] | selectivity ratio [9] | t1/2 [10] [h] | selectivity ratio [11] | IC90 [1] [µM] | half-life at 10 µM [12] [h] | IC90 [2] [µM] | pIC50 [13] | IC90 [13] [µM] | half-life at 10 µM [14] [h] | Ratio IC50 [15] |
| --- | --- | --- | --- | --- | --- | --- | --- | --- | --- | --- | --- | --- | --- | --- | --- | --- | --- | --- | --- |
| C[C@@H]1CC[C@H]2[C@@H](C)C(=O)O[C@@H]3O[C@@]4(C)CC[C@@H]1[C@]32OO4 [ARTEMISININ] | 8.17 | 7.88 | 8.05 | – | – | – | – | – | – | – | – | – | – | – | – | – | – | – | – |
| O[C@@H](c1cc(C(F)(F)F)nc2c(C(F)(F)F)cccc12)[C@H]1CCCCN1 (racemic) | – | – | – | 7.29 | 0.0437 | 28 | – | – | – | – | – | – | – | – | – | – | – | – | – |
| COc1ccc(CNCCCNc2ccnc3cc(Cl)ccc23)cc1 | 7.25 | 7.30 | 8.21 | – | – | 14 | 0.3 | 5.32 | 86 | 95 | 1 | 778 | – | – | – | – | – | – | – |
| Fc1ccc(CNCCNc2ccnc3cc(Cl)ccc23)cc1 | 7.34 | 7.26 | 7.58 | – | – | 68 | – | 4.79 | 350 | 291 | – | 608 | – | – | – | – | – | – | – |
| CC(C)(C)c1ccc(CNCCCNc2ccnc3cc(Cl)ccc23)cc1 | 7.31 | 7.50 | 7.66 | – | – | 50.3 | – | 5.66 | 45 | 68 | – | 100 | – | – | – | – | – | – | – |
| Clc1ccc2c(NCCNCc3cccnc3)ccnc2c1 | 6.65 | 6.96 | 7.27 | – | – | 25 | – | 4.02 | 426 | 882 | – | 1800 | – | – | – | – | – | – | – |
| Clc1ccc2c(NCCNCc3cnccc3Cl)ccnc2c1 | 6.85 | 7.08 | 7.20 | – | – | 23 | 0.617 | 5.19 | 46 | 78 | 0.167 | 102 | – | – | – | – | – | – | – |
| Clc1ccc2c(NCCCNCc3ccc(Br)cc3)ccnc2c1 | 8.23 | 8.21 | 8.40 | 8.15 | 0.00445 | 68 | – | 5.31 | – | – | – | – | 0.00741 | 1 | 0.00766 | 8.10 | 0.0121 | 1 | – |
| Clc1ccc2c(NCCNCc3ccc(Br)cc3)ccnc2c1 | 8.02 | 8.00 | 8.39 | – | – | 69 | – | 5.18 | 695 | 660 | – | 1610 | – | 1 | – | – | – | 1 | 4 |
| COc1ccncc1CNCCNc1ccnc2cc(Cl)ccc12 | 7.72 | 8.14 | – | – | – | 19 | 0.383 | – | – | – | 0.633 | – | – | – | – | – | – | – | – |
| Clc1ccc2c(NCCCNCc3cnccc3Cl)ccnc2c1 | 7.14 | 7.51 | 7.59 | – | – | 35.9 | 0.317 | 5.43 | 52 | 121 | 0.267 | 146 | – | – | – | – | – | – | – |
| Clc1ccc2c(NCCCNCc3cccnc3)ccnc2c1 | 6.58 | 7.13 | – | – | – | 39.9 | – | 4.63 | 90 | 317 | – | – | – | 1 | – | – | – | 1 | – |
| Clc1ccc2c(NCCCNCc3ccncc3)ccnc2c1 | 6.69 | 7.12 | 8.06 | – | – | 42.3 | 0.15 | 4.45 | 176 | 469 | 0.15 | 4150 | – | – | – | – | – | – | – |
| CCN(CC)CCCC(C)Nc1ccnc2cc(Cl)ccc12 (centres undefined) [CHLOROQUINE PHOSPHATE] | – | – | – | – | 0.0192 | 7 | – | – | – | – | – | – | 0.943 | – | 0.476 | – | 0.602 | – | – |
| COc1ccc(CNCCNc2ccnc3cc(Cl)ccc23)cc1 | 7.84 | 7.79 | 8.49 | – | – | 18 | 0.1 | 5.24 | 406 | 362 | 0.45 | 1810 | – | – | – | – | – | – | 4 |
| Clc1ccc2c(NCCNCc3ccccc3)ccnc2c1 | 7.96 | 8.13 | 8.19 | 8.00 | 0.00962 | 52 | 0.383 | 4.71 | – | – | – | – | – | – | 0.0093 | 8.03 | 0.0125 | 1 | – |
| COc1ccncc1CNCCCNc1ccnc2cc(Cl)ccc12 | 7.06 | 7.27 | 8.32 | – | – | 43.2 | – | 5.30 | 57 | 93 | – | 1040 | – | 1 | – | – | – | 1 | – |
| Clc1ccc2c(NCCCNCc3ccccc3)ccnc2c1 | 7.28 | 7.40 | 7.76 | – | – | 51.8 | – | 5.54 | 56 | 73 | – | 169 | – | 1 | – | – | – | 1 | – |
| CC(C)(C)c1ccc(CNCCNc2ccnc3cc(Cl)ccc23)cc1 | 7.37 | 7.61 | 7.62 | – | – | 47 | – | 4.98 | 245 | 419 | – | 429 | – | – | – | – | – | – | – |
| Fc1ccc(CNCCCNc2ccnc3cc(Cl)ccc23)cc1 | 7.31 | 7.53 | 7.88 | – | – | 50.1 | – | 5.26 | 110 | 185 | – | 415 | – | – | – | – | – | – | – |
| Clc1ccc2c(NCCNCc3ccncc3)ccnc2c1 | 6.43 | 6.69 | 7.22 | – | – | 24 | – | 3.81 | 409 | 752 | – | 2530 | – | – | – | – | – | – | – |

Source: ChEMBL document CHEMBL2401699, “4-Amino-7-chloroquinolines: probing ligand efficiency provides botulinum neurotoxin serotype A light chain inhibitors with significant antiprotozoal activity” (J Med Chem, 2013)
